From ChEMBL document CHEMBL2321771, “Inhibition of Ebola Virus Infection: Identification of Niemann-Pick C1 as the Target by Optimization of a Chemical Probe” (ACS Med Chem Lett, 2013) come the findings set out here.

In one experiment the test system is Lassa virus. Briefly: Antiviral activity against Lassa virus by cell based luciferase reporter gene assay. Format: functional, organism-based. Conditions: Mammarenavirus lassaense.
A further experiment concerns Ebolavirus. Briefly: Antiviral activity against Ebola virus by cell based luciferase reporter gene assay. Format: functional, Ebola virus sp. Conditions: Orthoebolavirus.
Experiment [1] concerns the target T1, NPC intracellular cholesterol transporter 1 (Mus musculus) (UniProt O35604).
T1 sequence (whole entry): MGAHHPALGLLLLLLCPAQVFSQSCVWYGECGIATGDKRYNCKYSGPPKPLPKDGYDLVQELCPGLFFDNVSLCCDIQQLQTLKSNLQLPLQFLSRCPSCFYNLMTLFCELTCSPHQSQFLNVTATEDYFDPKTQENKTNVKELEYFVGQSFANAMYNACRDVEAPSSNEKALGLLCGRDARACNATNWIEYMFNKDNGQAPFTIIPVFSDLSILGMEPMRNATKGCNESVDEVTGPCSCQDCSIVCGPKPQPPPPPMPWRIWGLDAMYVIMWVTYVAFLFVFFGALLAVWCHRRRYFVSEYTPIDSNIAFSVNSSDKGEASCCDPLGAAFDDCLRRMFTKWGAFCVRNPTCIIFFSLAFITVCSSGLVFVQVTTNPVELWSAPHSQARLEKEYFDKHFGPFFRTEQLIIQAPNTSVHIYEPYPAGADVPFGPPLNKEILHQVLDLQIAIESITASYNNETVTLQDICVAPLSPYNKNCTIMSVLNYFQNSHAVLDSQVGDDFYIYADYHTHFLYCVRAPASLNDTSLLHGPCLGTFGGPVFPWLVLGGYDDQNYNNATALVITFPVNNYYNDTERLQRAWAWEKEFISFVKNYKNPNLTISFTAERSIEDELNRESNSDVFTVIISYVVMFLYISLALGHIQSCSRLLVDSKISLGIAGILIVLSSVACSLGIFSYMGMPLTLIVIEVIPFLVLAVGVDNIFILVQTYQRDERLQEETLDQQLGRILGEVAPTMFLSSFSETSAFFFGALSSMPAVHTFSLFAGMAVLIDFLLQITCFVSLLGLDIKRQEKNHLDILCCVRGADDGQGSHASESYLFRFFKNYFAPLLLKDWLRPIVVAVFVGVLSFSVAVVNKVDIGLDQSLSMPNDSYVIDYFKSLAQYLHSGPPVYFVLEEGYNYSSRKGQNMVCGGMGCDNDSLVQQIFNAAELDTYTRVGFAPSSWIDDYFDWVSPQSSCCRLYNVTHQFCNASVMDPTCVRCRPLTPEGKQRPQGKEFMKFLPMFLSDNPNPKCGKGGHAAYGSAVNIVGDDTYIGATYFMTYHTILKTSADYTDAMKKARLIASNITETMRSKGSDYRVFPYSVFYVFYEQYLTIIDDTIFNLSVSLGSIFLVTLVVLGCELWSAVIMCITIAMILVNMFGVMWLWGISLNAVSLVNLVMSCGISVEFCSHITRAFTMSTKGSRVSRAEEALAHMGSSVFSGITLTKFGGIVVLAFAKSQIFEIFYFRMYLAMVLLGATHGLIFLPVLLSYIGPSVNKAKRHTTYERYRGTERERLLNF
In words: Inhibition of mouse NPC1 interaction to Ebola virus GP expressed in LE/LY membrane of CHO cells by immunoblotting. Type of experiment: cell-based. Put shortly:
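Late endosome/lysosome membranes from NPC1-null CHO cells, or the same cells stably expressing mouse NPC1, were immobilized on ELISA plates. They were incubated with protease-cleaved Ebola GP in the presence of test compound at specified concentrations. After washing off unbound GP, membranes were solubilized in NP40 and bound GP was detected by GP1-antibody immunoblot. Results are representative of six experiments.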

Experiment [2] deals with Vesicular stomatitis virus. In words: Antiviral activity against Vesicular stomatitis virus by cell based luciferase reporter gene assay. Type of experiment: functional, organism-based.
Experiment [3] has as its target T2, NPC intracellular cholesterol transporter 1 (Homo sapiens) (UniProt O15118).
T2 sequence (whole entry): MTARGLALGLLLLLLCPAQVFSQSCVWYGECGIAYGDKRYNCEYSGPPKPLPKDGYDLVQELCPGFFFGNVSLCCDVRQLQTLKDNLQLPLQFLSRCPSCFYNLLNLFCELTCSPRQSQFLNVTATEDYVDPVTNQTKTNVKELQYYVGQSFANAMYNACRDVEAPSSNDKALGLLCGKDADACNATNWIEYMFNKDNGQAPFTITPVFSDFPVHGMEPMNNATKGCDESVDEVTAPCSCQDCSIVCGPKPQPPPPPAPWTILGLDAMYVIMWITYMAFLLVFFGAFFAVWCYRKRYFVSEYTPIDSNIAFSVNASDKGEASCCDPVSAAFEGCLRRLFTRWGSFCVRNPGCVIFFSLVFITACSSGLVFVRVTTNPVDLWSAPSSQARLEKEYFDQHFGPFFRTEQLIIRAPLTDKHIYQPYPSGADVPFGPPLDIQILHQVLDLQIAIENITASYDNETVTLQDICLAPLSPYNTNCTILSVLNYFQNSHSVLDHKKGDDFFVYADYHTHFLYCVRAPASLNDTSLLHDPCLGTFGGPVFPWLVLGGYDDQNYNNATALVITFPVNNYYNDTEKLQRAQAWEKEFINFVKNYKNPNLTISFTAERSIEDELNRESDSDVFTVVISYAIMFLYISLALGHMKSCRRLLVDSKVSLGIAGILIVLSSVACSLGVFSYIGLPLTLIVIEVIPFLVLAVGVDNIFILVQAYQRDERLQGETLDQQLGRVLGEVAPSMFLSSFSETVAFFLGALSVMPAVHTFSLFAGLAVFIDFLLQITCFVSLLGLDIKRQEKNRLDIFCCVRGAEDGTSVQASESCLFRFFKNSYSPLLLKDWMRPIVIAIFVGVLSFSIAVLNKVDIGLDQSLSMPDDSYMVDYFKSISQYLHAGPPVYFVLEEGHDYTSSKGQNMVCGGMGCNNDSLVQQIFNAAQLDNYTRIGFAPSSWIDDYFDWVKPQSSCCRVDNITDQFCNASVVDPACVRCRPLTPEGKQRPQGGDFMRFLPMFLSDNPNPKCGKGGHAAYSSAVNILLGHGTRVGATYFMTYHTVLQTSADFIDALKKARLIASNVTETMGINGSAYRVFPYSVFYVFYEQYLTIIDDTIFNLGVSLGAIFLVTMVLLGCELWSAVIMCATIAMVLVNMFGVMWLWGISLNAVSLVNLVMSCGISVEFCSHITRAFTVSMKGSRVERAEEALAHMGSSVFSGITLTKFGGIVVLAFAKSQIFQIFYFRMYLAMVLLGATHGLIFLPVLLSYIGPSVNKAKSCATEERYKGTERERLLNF
Briefly: Binding affinity to human NPC1 expressed in LE/LY membrane of CHO cells at 25 uM by immunoblotting. Type of experiment: cell membranes. In a few lines: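 Purified late endosome/lysosome membranes came from NPC1-null CHO cells and CHO cells overexpressing human NPC1. […] Cross-linked proteins were click-labelled with Alexa Fluor 488 azide and detected by anti-Alexa 488 immunoblot. NPC1 was confirmed by anti-NPC1 immunoprecipitation and immunoblot.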

Structures are written as SMILES. Calls of active or inactive are those of the source. No cut-off for these calls is given here.

With `COC(=O)c1ccc(COc2ccccc2CN2CCN(C(=O)CNC(=O)CC34CC5CC(CC(C5)C3)C4)CC2)cc1`, the inhibition result (in the experiment on Lassa virus; in experiment [2]) was “inactive” each time. In addition, in the experiment with Ebolavirus, half-maximal inhibition (IC50) required 20 nM. The inhibition result in experiment [1] is “Active”.
For the compound `O=C(CC12CC3CC(CC(C3)C1)C2)NCC(=O)N1CCN(Cc2ccccc2)CC1`, in the experiment on Ebolavirus, the IC50 is 1300 nM. In addition, the inhibition entry in experiment [1] is “Active”.
For `C#Cc1ccc(COc2ccc(N=[N+]=[N-])cc2CN2CCN(C(=O)CNC(=O)CC34CC5CC(CC(C5)C3)C4)CC2)cc1`, the inhibition entry in experiment [1] was “Active”. For the same compound, in experiment [3], the result was Active.
With `O=C(CC12CC3CC(CC(C3)C1)C2)NCC(=O)N1CCC(Cc2ccccc2)CC1`, 1300 nM corresponded to half-maximal inhibition with Ebolavirus (IC50). Moreover, the inhibition entry in experiment [1] was “Active”.
The corresponding values for `O=C(CC12CC3CC(CC(C3)C1)C2)NCCC(=O)N1CCN(Cc2ccccc2)CC1` are 17000 nM and “Active”.
